# Screening results deposited in PubChem by several laboratories.
# Pf gametocyte: late stage P. falciparum gametocyte viability inhibitors, primary screen, ATP luminescence, HTS | inhibition, % at 10.9 µM | P. falciparum stage V gametocytes, 24 h | AID 743093, 2013 | hit rate 0.065% among 150,000;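 active = inhibition above the mean plus 3 SD of compounds within the control limits, set per campaign, cut at about 38% in these data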;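 also: 0% = DMSO wells and 100% = medium only without gametocytes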
# APP 5'UTR act: activators of APP 5'UTR luciferase reporter, primary screen, SH-SY5Y cells; SH-SY5Y APP 5'UTR luciferase reporter, luminescence; zero percent = DMSO vehicle wells; AID 1276, 2008; hit rate 1% among 190,000; activation, % at 2 µM;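 active = activation above a set limit, based on mean plus 3 SD of controls, cut at about 140% in these data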
# FLuc inhib CS: firefly luciferase enzyme inhibitors, primary screen, artefact control for luciferase-based inhibitor screens, biochemical, luminescence, ATPLite; inhibition, % at 10 µM; Luciferin 4-monooxygenase (Photinus pyralis), P08659; 10 min; hit rate 1.5% among 200,000;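 active = inhibition above about 50% when tested at 10 µM, limit read from the data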
# Target sequence (P08659 whole entry, looked up): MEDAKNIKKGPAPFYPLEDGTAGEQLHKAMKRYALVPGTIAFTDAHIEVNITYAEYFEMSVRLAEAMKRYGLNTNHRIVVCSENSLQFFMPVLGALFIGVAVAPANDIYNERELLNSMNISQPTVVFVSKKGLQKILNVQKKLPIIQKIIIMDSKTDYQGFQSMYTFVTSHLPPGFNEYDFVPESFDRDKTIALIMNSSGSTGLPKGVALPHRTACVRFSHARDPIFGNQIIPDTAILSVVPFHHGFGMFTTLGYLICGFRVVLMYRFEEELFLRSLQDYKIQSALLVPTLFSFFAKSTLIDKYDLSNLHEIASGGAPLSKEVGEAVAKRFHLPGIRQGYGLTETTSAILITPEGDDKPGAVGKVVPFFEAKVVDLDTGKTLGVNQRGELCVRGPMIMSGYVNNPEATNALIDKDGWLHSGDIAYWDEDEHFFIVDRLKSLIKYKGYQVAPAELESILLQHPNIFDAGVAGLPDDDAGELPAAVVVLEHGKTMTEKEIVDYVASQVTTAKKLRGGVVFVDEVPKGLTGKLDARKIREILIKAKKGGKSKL
# NF-kB neuron act: activators of NF-kB expression in neurons, primary screen, cell-based, HTS. human neuronal cells, NF-kB reporter expression; active compounds read high. fold change at 12.5 µM. hit rate 1.6% among 190,000. AID 1239, 2008; in the data active = fold change above about 3.3
# STAT1 act: STAT1 signaling activators, primary screen, cell-based, HTS, luciferase reporter; AID 932, 2007; activation (% of control), % at 5.5 µM; NIH 3T3 STAT1-luciferase reporter, IFN-gamma, luminescence; 100% = IFN-gamma alone, no compound; hit rate 2.6% among 200,000;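 active = activation above the screen-wide mean activation plus 3 SD, cut at about 130% in these data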;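 also: raw ratio to IFN-gamma control signal so 100% means no change and 0% no light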
# FLuc act counter: FLuc activators, initial screening, artefact control for FLuc-dependent activation tests, biochemical, ATPlite luminescence | Luciferin 4-monooxygenase (Photinus pyralis), P08659 | ATPlite luciferase biochemical, 10 min; 0 = ATP-free wells, 1 = DMSO control | activation factor at 10 µM | 200,000 tested, under 10 active | AID 1027, 2008;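 active = luciferase activation factor, scaled between plate controls, of at least 2 with compound at 10 µM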
#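 Material: luciferase plus luciferin reagent, cell-free. Medium: PBS buffer for ATP. Also added: ATP substrate, dispensed from a 10.24 µM working solution in PBS. Doses: test compounds dosed from 2 mM stocks in 100% DMSO. Incubation: 10 min post-reagent at room temperature. Technique: light output (luminescence). Read-out basis: luminescence gain marking luciferase activators.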
# Starred values were filed as active, the others as inactive; · = not tested or not shown. Shown are actives, neighbours in structure and some others; about 3.5% of the full set was active somewhere.
SMILES,Pf gametocyte,APP 5'UTR act,FLuc inhib CS,NF-kB neuron act,STAT1 act,FLuc act counter
C=CCn1c(C)cc(C(=O)COC(=O)[C@@H](NC(=O)c2ccccc2Cl)C(C)C)c1C,5,101,96*,0.99,80,0
c1ccc2oc(SCc3cn4ccsc4n3)nc2c1,·,127,18,3,138*,0.8
CCOC(=O)c1ccc(Cn2c(-c3ccccc3)nnc2-c2ccccc2)o1,14,-2,-4,1.1,103,1
CC(NC(=O)c1ccccc1)c1ccc(Br)cc1 (centres undefined),·,-1,-3,0.99,89,1
O=C(O)c1ccc(CSc2nc3ccc(NC(=O)c4ccccc4C(=O)O)cc3s2)cc1,7,9,7,1.1,98,0.9
CCN1C[C@@H]2[C@@H]3C(=O)N(C)C(=O)[C@@H]3[C@](C)(C1=O)N2C(=O)c1ccc(Cl)cc1,-17,·,·,·,·,·
COc1cccc(NC(=O)c2ccc(NC(=O)C(C)(C)C)cc2)c1,8,94,41,2.1,136*,0.6
O=C(NCc1ccccc1)C1=C[C@H](C2CC2)C[C@H](OCCCCO)O1,11,-4,-7,0.95,106,1.1
Cc1c(NC(=O)CCCCCN2C(=O)c3ccccc3C2=O)c(=O)n(-c2ccccc2)n1C,14,2,-4,1.1,92,1
CN1CCS/C1=C/C=C1\SC(=S)N(CC(=O)O)C1=O,1,3,11,0.86,102,0.9
c1ccn2cc(CSc3nnc4ccccn34)nc2c1,-5,94,-3,2.3,147*,1
Cc1ccc(Nc2nc(CSc3nnc(-c4ccncc4)n3C)cs2)cc1,·,87,90*,4.4*,94,0.1
Fc1c(F)c(F)c(N/N=C/c2c[nH]c3ccccc23)c(F)c1F,-10,-8,0,13*,86,1
CCCNC(=O)COc1ncnc2sccc12,-2,3,-4,1.1,91,1
Cc1cc(C)nc(N/N=C/c2c[nH]c3ccccc23)n1,-24,0,12,1.5,93,0.9
O=C1c2ccc(-c3ccc(Cl)c(C(F)(F)F)c3)cc2S(=O)(=O)c2cccc(C(=O)N3CCN(c4ccc(Cl)cn4)CC3)c21,-7,·,·,·,·,·
Cc1ccc(N=Cc2c(O)[nH]c3ccccc23)c([N+](=O)[O-])c1,4,160*,12,1,131*,0.9
O=C(COC(=O)[C@@H]1CCCN1C(=O)c1cccs1)Nc1ccc(F)cc1[N+](=O)[O-],22,13,-6,1.2,96,1.1
CC(C)Cc1ccc(/C=C/C(=O)NC2CC2)cc1,3,63,24,3.2,147*,0.8
O=C(NCCC1=CCCCC1)Nc1ccc2nsnc2c1,·,165*,46,6.4*,133*,0.5
COCCn1c(C)cc(C2=NNC(=NC3CC3)SC2)c1C,-8,-88,96*,0.17,10,0
NCCCC[C@H](NC(=O)C1CCNCC1)c1nnc(CN)o1,·,1,-6,0.97,105,1.1
COc1ccc(-n2nc3cc(C)c(N)c(Br)c3n2)cc1,·,185*,41,6.3*,168*,0.6
O=C(COc1ccccc1Cl)Nc1ccc2c(c1)OCCO2,·,190*,39,2.8,116,0.6
COc1ccccc1/C=N\Nc1cn[nH]c(=O)c1Cl,-1,11,-2,9.1*,89,1
Cc1ccc(C2=NC(=O)/C(=C/c3cc(O)c(O)c(Br)c3)S2)cc1,21,11,50*,1.2,100,0.5
O=C(O)C(Oc1ccc2cc(-c3ccc(Cl)cc3)c(=O)oc2c1)c1ccccc1 (centres undefined),-72,·,·,·,·,·
COc1nc(-c2ccccc2)ccc1-c1noc(-c2ccco2)n1,·,10,-2,3.7*,145*,1
COc1ccc(S(=O)(=O)N2c3cc(Cl)ccc3Oc3nc4ccccc4nc32)cc1,7,17,-4,3.6*,95,1
NNc1nc2c(-c3ccc(F)cc3)nnn2c2ccccc12,13,134,24,0.97,141*,0.8
